In ChEMBL document CHEMBL2163200, “Synthesis, biological evaluation, and structure-activity relationships of novel substituted N-phenyl ureidobenzenesulfonate derivatives blocking cell cycle progression in S-phase and inducing DNA double-strand breaks” (J Med Chem, 2012):
pIC50: −log10 of the molar value. Active and inactive are the calls of the source. The rule behind the calls is not given here.

Key:
Jurkat [1] = assay: Cell cycle arrest in human Jurkat E6-1 cells assessed as accumulation at G2/M phase at 59 uM after 24 hrs by FACS flow cytometry; type: functional
Outline: (§1)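 Jurkat E6 cells grown in RPMI 1640 with 10% FBS at 37 °C, 5% CO2. Compounds were serially diluted in medium starting 50% above the M21 IC50. 4.0 × 10^5 cells were exposed for 24 h, then washed and spiked with chicken red blood cells as internal standard. Cells were fixed in ice-cold ethanol, stained with 1 μg/mL DAPI on ice for 1 h, and phase distribution was read by flow cytometry. The control was 0.5% DMSO.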

Jurkat [2] = assay: Cell cycle arrest in human Jurkat E6-1 cells assessed as accumulation at G0/G1 phase at 59 uM after 24 hrs by FACS flow cytometry; type: functional
Outline: (§2)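 Jurkat E6 cells cultured in RPMI 1640 with 10% FBS at 37 °C, 5% CO2. Compounds serially diluted in medium, starting 50% above the M21 IC50. 4.0 × 10^5 cells were exposed for 24 h. Cells were washed with PBS, chicken red blood cells added as internal standard, and fixed in ice-cold EtOH. After 1 h on ice in PBS with 1 μg/mL DAPI, phase distribution was read by flow cytometry. DMSO-treated cells served as control.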

Jurkat [3] = assay: Cell cycle arrest in human Jurkat E6-1 cells assessed as accumulation at S phase at 59 uM after 24 hrs by FACS flow cytometry; type: functional
Outline: (§3)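 Jurkat E6 T-lymphoblasts in RPMI 1640 with 10% FBS, 37 °C, 5% CO2. […] Chicken red blood cells were added as internal standard. Cells were fixed in ice-cold EtOH and stained with 1 μg/mL DAPI on ice for 1 h before flow cytometry of phase distribution. Vehicle control was 0.5% DMSO.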

M21 [4] = assay: Cytotoxicity against human M21 cells after 48 hrs by SRB assay; type: functional, cell-based; conditions: M21, 48 h
Outline: (§4)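 NCI sulforhodamine B protocol. Cells were grown in high-glucose DMEM with 5% FBS and seeded per well at 4 × 10^3 (HT-29), 3.5 × 10^3 (M21) or 3 × 10^3 (MCF-7), then allowed 24 h to attach. Serial dilutions from 200 μM to 780 nM final were applied in DMSO <0.5% for 48 h. Cells were fixed with cold TCA (10% final) and stained with SRB, with absorbance read at 530–568 nm. Growth inhibition was computed against day-0 plates, giving the 50% inhibitory concentration. At least two experiments in triplicate, CV <10%.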

MCF7 = assay: Cytotoxicity against human MCF7 cells after 48 hrs by SRB assay; type: functional, cell-based; conditions: MCF7, 48 h; outline: as §4
Jurkat [5] = assay: Cell cycle arrest in human Jurkat E6-1 cells assessed as accumulation at G0/G1 phase at 23 uM after 24 hrs by FACS flow cytometry; type: functional; outline: as §2
Jurkat [6] = assay: Cell cycle arrest in human Jurkat E6-1 cells assessed as accumulation at S phase at 23 uM after 24 hrs by FACS flow cytometry; type: functional; outline: as §1
HT-29 = assay: Cytotoxicity against human HT-29 cells after 48 hrs by SRB assay; type: functional, cell-based; conditions: HT-29, 48 h; outline: as §4
Jurkat [7] = assay: Cell cycle arrest in human Jurkat E6-1 cells assessed as accumulation at G2/M phase at 23 uM after 24 hrs by FACS flow cytometry; type: functional; outline: as §1
Jurkat [8] = assay: Cell cycle arrest in human Jurkat E6-1 cells assessed as accumulation at G0/G1 phase at 200 uM after 24 hrs by FACS flow cytometry; type: functional; outline: as §2
Jurkat [9] = assay: Cell cycle arrest in human Jurkat E6-1 cells assessed as accumulation at G2/M phase at 200 uM after 24 hrs by FACS flow cytometry; type: functional; outline: as §1
Jurkat [10] = assay: Cell cycle arrest in human Jurkat E6-1 cells assessed as accumulation at S phase at 200 uM after 24 hrs by FACS flow cytometry; type: functional; outline: as §1
Jurkat [11] = assay: Cell cycle arrest in human Jurkat E6-1 cells assessed as accumulation at G2/M phase at 2.2 uM after 24 hrs by FACS flow cytometry; type: functional; outline: as §1
Jurkat [12] = assay: Cell cycle arrest in human Jurkat E6-1 cells assessed as accumulation at G0/G1 phase at 2.2 uM after 24 hrs by FACS flow cytometry; type: functional; outline: as §2
[13] = Toxicity in fertilized chicken embryo assessed as mortality rate at 30 ug per egg, iv administered on day 11 measured on day 17 by CAM assay; type: organism-based, Gallus gallus; conditions: in vivo, read-out: Activity
Outline: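 Fertilized chicken eggs grafted on the CAM with HT-1080 cells (3.5 × 105/egg) received a 100 μL intravenous injection under the CAM on day 11. The drug was diluted in Cremophor EL/99% ethanol/PBS (1/1/14 v/v). Groups held 10–12 eggs and were incubated until day 17, when dead embryos and signs of toxicity were counted per group.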

Jurkat [14] = assay: Cell cycle arrest in human Jurkat E6-1 cells assessed as accumulation at S phase at 2.2 uM after 24 hrs by FACS flow cytometry; type: functional; outline: as §1
M21 [15] = assay: Induction of DNA damage response in human M21 cells assessed as phosphorylation of H2AX into gammaH2AX at IC50 after 24 hrs by DAPI staining-based immunofluorescence assay; type: functional, cell-based
Outline: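 M21 cells (1 × 10^5) on fibronectin-coated coverslips, grown 24 h, then exposed to agent for 24 h at 37 °C; 0.5% DMSO control. Fixed with 3.7% formaldehyde and permeabilized with 0.1% saponin/3% BSA. Probed with mouse anti-H2AX pS139 antibody for 2 h at room temperature. Nuclei counterstained with DAPI; nuclear γH2AX foci viewed by epifluorescence microscopy.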

HT-1080 = assay: Antitumor activity against human HT1080 cells xenografted in chicken chorioallantoic membrane assessed as inhibition of tumor growth at 30 ug per egg, iv administered on day 11 measured on day 17 by CAM assay; type: functional
Outline: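 HT-1080 fibrosarcoma cells (3.5 × 105/egg) were applied onto freshly exposed CAM of fertilized chicken eggs. On day 11, drug from a DMSO stock was diluted in Cremophor EL/99% ethanol/PBS (1/1/14 v/v) and 100 μL was injected into a vein under the CAM. Groups of 10–12 eggs were kept to day 17, embryos were euthanized at 4 °C for ≥4 h, and tumor wet weight was recorded.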

Jurkat [16] = assay: Cell cycle arrest in human Jurkat E6-1 cells assessed as accumulation at G0/G1 phase at 30 uM after 24 hrs by FACS flow cytometry; type: functional; outline: as §2
Jurkat [17] = assay: Cell cycle arrest in human Jurkat E6-1 cells assessed as accumulation at G2/M phase at 30 uM after 24 hrs by FACS flow cytometry; type: functional; outline: as §1
Jurkat [18] = assay: Cell cycle arrest in human Jurkat E6-1 cells assessed as accumulation at S phase at 30 uM after 24 hrs by FACS flow cytometry; type: functional; outline: as §3
Jurkat [19] = assay: Cell cycle arrest in human Jurkat E6-1 cells assessed as accumulation at G2/M phase at 176 uM after 24 hrs by FACS flow cytometry; type: functional; outline: as §1
Jurkat [20] = assay: Cell cycle arrest in human Jurkat E6-1 cells assessed as accumulation at S phase at 176 uM after 24 hrs by FACS flow cytometry; type: functional; outline: as §1
Jurkat [21] = assay: Cell cycle arrest in human Jurkat E6-1 cells assessed as accumulation at G0/G1 phase at 176 uM after 24 hrs by FACS flow cytometry; type: functional; outline: as §2
Jurkat [22] = assay: Cell cycle arrest in human Jurkat E6-1 cells assessed as accumulation at S phase at 2.5 uM after 24 hrs by FACS flow cytometry; type: functional; outline: as §1
Jurkat [23] = assay: Cell cycle arrest in human Jurkat E6-1 cells assessed as accumulation at G2/M phase at 2.5 uM after 24 hrs by FACS flow cytometry; type: functional; outline: as §1
Jurkat [24] = assay: Cell cycle arrest in human Jurkat E6-1 cells assessed as accumulation at G0/G1 phase at 2.5 uM after 24 hrs by FACS flow cytometry; type: functional; outline: as §2
Jurkat [25] = assay: Cell cycle arrest in human Jurkat E6-1 cells assessed as accumulation at S phase at 19 uM after 24 hrs by FACS flow cytometry; type: functional; outline: as §1
Jurkat [26] = assay: Cell cycle arrest in human Jurkat E6-1 cells assessed as accumulation at G0/G1 phase at 19 uM after 24 hrs by FACS flow cytometry; type: functional; outline: as §2
Jurkat [27] = assay: Cell cycle arrest in human Jurkat E6-1 cells assessed as accumulation at G2/M phase at 19 uM after 24 hrs by FACS flow cytometry; type: functional; outline: as §1

**Q.** Which results are given for `CCNC(=O)Nc1ccc(S(=O)(=O)Nc2ccccc2CC)cc1`?
**A.** Activity (Jurkat [1]): 38%; Activity (Jurkat [2]): 21%; Activity (Jurkat [3]): 41%; pIC50 (M21 [4]): 4.05

**Q.** Which results are given for `CCCc1ccccc1NS(=O)(=O)c1cccc(NC(=O)NCC)c1`?
**A.** pIC50 (MCF7): 4.40; Activity (Jurkat [5]): 39%; Activity (Jurkat [6]): 43%; pIC50 (HT-29): 4.39; pIC50 (M21 [4]): 4.22; Activity (Jurkat [7]): 18%

**Q.** With `CCc1ccccc1NS(=O)(=O)c1ccc(NC(=O)NCCCCl)cc1` as the molecule, how does the pIC50 (MCF7) read?
**A.** < 3.70

**Q.** And the Activity (Jurkat [8])?
**A.** 45%

**Q.** And the Activity (Jurkat [9])?
**A.** 16%

**Q.** And the pIC50 (HT-29)?
**A.** < 3.70

**Q.** What about the pIC50 (M21 [4]) of the same molecule?
**A.** < 3.70

**Q.** What about the Activity (Jurkat [10]) of the same molecule?
**A.** 39%

**Q.** What does the source list for `CCNC(=O)Nc1ccc(S(=O)(=O)Oc2ccccc2CC)cc1`?
**A.** pIC50 (MCF7): 5.47; Activity (Jurkat [11]): 14%; Activity (Jurkat [12]): 11%; mortality at 6 days [13]: 9%; pIC50 (HT-29): 4.92; Activity (Jurkat [14]): 75%; pIC50 (M21 [4]): 5.60; Activity (M21 [15]): Active; TGI (HT-1080): 45%

**Q.** With `CCCc1ccccc1NS(=O)(=O)c1ccc(NC(=O)NCC)cc1` as the molecule, how does the pIC50 (MCF7) read?
**A.** 4.43

**Q.** What about the Activity (Jurkat [16]) of the same molecule?
**A.** 19%

**Q.** And the pIC50 (HT-29)?
**A.** 4.49

**Q.** And the pIC50 (M21 [4])?
**A.** 4.39

**Q.** What about the Activity (Jurkat [17]) of the same molecule?
**A.** 46%

**Q.** What about the Activity (Jurkat [18]) of the same molecule?
**A.** 35%

**Q.** What does the source list for `CCNC(=O)Nc1ccc(S(=O)(=O)Nc2ccccc2C)cc1`?
**A.** pIC50 (MCF7): < 3.70; Activity (Jurkat [19]): 14%; pIC50 (HT-29): < 3.70; Activity (Jurkat [20]): 55%; pIC50 (M21 [4]): < 3.70; Activity (Jurkat [21]): 31%

**Q.** With `CCNC(=O)Nc1ccc(S(=O)(=O)Oc2ccccc2C)cc1` as the molecule, how does the pIC50 (MCF7) read?
**A.** 5.35

**Q.** What about the Activity (Jurkat [22]) of the same molecule?
**A.** 61%

**Q.** And the mortality at 6 days [13]?
**A.** 9%

**Q.** And the pIC50 (HT-29)?
**A.** 4.92

**Q.** What about the pIC50 (M21 [4]) of the same molecule?
**A.** 5.51

**Q.** And the Activity (Jurkat [23])?
**A.** 16%

**Q.** And the Activity (M21 [15])?
**A.** Active

**Q.** What about the Activity (Jurkat [24]) of the same molecule?
**A.** 23%

**Q.** What about the TGI (HT-1080) of the same molecule?
**A.** 68%

**Q.** For `CCc1ccccc1OS(=O)(=O)c1cccc(NC(=O)NCCCCl)c1`, which Activity (Jurkat [25]) is on record?
**A.** 38%

**Q.** What about the Activity (Jurkat [26]) of the same molecule?
**A.** 45%

**Q.** What about the pIC50 (M21 [4]) of the same molecule?
**A.** 4.62

**Q.** And the Activity (Jurkat [27])?
**A.** 17%

**Q.** For `CCCc1ccccc1OS(=O)(=O)c1cccc(NC(=O)NCC)c1`, which Activity (Jurkat [5]) is on record?
**A.** 46%

**Q.** What about the Activity (Jurkat [6]) of the same molecule?
**A.** 44%

**Q.** And the pIC50 (M21 [4])?
**A.** 4.60

**Q.** And the Activity (Jurkat [7])?
**A.** 10%

**Q.** What does the source list for `Cc1ccccc1NS(=O)(=O)c1ccc(NC(=O)NCCCCl)cc1`?
**A.** pIC50 (MCF7): < 3.70; Activity (Jurkat [8]): 47%; Activity (Jurkat [9]): 15%; pIC50 (HT-29): 4.19; pIC50 (M21 [4]): < 3.70; Activity (Jurkat [10]): 38%
